Experimental findings from BindingDB's records for doi:10.1021/acs.jmedchem.0c01126 (The University of Tokyo, 2020) are described below.

For assay [1], the target named is Probable G-protein coupled receptor 34 (Mus musculus, UniProt Q9R1K6). In words: Agonist activity at mouse GPR34 expressed in HEK293 cells co-transfected with AP-TGFalpha/Galphaq/i1 assessed as induction of ectodomain shedding of membrane bound AP-TGFalpha after 1 hr by p-NPP substrate based microplate reader analysis. An outline of the steps: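 HEK293 cells transiently transfected with AP-TGFα, chimeric Gα and mouse GPR34 vectors, then treated with compound. Empty-vector cells (AP-TGFα plus chimeric Gα) served as background. Receptor-specific AP-TGFα release was taken after subtracting that background, and concentration-response curves gave EC50 and Emax. Mean and SEM of 3−8 independent experiments.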

Assay [2] deals with Putative P2Y purinoceptor 10 (Mus musculus, UniProt Q8BFU7). Kind of assay: Agonist activity at mouse P2Y10 expressed in HEK293 cells co-transfected with AP-TGFalpha/Galphaq/i1 assessed as induction of ectodomain shedding of membrane bound AP-TGFalpha after 1 hr by p-NPP substrate based microplate reader analysis. An outline of the steps:
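Run the same way as the GPR34 shedding assay, but with a mouse P2Y10 expression vector in HEK293 cells alongside AP-TGFα and chimeric Gα. Receptor-specific AP-TGFα release was found by subtracting the empty-vector background. EC50 and Emax came from concentration-response curves. Mean and SEM of 3−8 independent experiments.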

Assay [3] deals with G protein-coupled receptor 34a (Danio rerio, UniProt Q6XCC7). In words: Agonist activity at zebrafish GPR34 type a expressed in HEK293 cells co-transfected with AP-TGFalpha/Galphaq/i1 assessed as induction of ectodomain shedding of membrane bound AP-TGFalpha after 1 hr by p-NPP substrate based microplate reader analysis.

Structures are written as SMILES.

Chain of Putative P2Y purinoceptor 10 (Q8BFU7 whole entry, the tested form may be a part): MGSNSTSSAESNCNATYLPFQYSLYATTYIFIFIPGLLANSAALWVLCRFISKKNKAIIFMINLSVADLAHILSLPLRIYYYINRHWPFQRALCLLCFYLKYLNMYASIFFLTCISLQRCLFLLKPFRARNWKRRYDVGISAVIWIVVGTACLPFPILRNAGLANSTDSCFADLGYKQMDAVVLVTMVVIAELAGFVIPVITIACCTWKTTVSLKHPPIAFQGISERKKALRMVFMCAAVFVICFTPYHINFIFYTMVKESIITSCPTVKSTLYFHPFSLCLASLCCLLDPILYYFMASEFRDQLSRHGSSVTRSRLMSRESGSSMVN
Chain of Probable G-protein coupled receptor 34 (Q9R1K6 whole entry, the tested form may be a part): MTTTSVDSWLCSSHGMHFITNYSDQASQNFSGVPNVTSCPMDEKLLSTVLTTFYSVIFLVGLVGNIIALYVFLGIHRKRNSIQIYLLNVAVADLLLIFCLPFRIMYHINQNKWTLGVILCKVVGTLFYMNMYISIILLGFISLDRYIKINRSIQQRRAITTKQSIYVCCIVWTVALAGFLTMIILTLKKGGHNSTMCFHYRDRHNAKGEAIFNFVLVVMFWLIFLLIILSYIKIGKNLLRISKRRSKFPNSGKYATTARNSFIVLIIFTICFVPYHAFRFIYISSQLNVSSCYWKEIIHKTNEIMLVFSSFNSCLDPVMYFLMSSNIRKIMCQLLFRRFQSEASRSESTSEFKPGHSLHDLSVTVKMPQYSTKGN
Chain of G protein-coupled receptor 34a (Q6XCC7 1-389): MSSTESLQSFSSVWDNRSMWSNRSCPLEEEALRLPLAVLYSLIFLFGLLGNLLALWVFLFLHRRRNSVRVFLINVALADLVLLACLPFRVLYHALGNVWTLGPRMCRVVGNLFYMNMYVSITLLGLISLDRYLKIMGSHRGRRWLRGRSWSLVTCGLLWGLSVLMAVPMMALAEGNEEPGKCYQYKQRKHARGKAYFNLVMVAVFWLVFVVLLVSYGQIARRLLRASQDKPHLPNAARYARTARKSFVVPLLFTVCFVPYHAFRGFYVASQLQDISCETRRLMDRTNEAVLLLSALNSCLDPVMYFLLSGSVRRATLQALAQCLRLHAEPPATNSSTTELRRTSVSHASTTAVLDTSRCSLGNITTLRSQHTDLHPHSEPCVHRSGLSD

As a reminder, the EC50 is the concentration needed to bring the measured effect to its halfway point. Turning to `CCCCCCCC/C=C\CCCCCCCC(=O)OCCOP(=O)(O)OC[C@H](N)C(=O)O`, the EC50 in assay [1] is more than 3.16 µM.

Consider `CCCCCCCC/C=C\CCCCCCCC(=O)O[C@@H](C)COP(=O)(O)OC[C@H](N)C(=O)O`, for which, in assay [1], the concentration giving a half-maximal response (EC50) was more than 3.16 µM.

In the case of `CCCCCCCC/C=C\CCCCCCCC(=O)OC[C@@H](COC)OP(=O)(O)OC[C@H](N)C(=O)O`, the concentration giving a half-maximal response (EC50) in assay [2] was more than 3.16 µM.

Take `CCCCCCCC/C=C\CCCCCCCC(=O)OC[C@H](COC)OP(=O)(O)OC[C@H](N)C(=O)O`: the EC50 in assay [2] is more than 3.16 µM.

On to `CCCCCCCC/C=C\CCCCCCCC(=O)OC[C@@H](COCC)OP(=O)(O)OC[C@H](N)C(=O)O`, for which the EC50 in assay [2] is more than 3.16 µM.

`CCCCCCCC/C=C\CCCCCCCC(=O)OC[C@@H](COCCC)OP(=O)(O)OC[C@H](N)C(=O)O`: the EC50 in assay [2] is more than 3.16 µM.

As to `COC[C@H](COC(=O)CCc1ccccc1OCc1cccc(Oc2ccccc2)c1)OP(=O)(O)OC[C@H](N)C(=O)O`, the 50% effective concentration (EC50) in assay [2] is more than 3.16 µM.

With `CCOC[C@H](COC(=O)CCc1ccccc1OCc1cccc(Oc2ccccc2)c1)OP(=O)(O)OC[C@H](N)C(=O)O`, the EC50 in assay [3] and in assay [2] was more than 3.16 µM throughout.

`CCCCCCCCCCCOc1ccccc1CCC(=O)O[C@H]1CCOC[C@H]1OP(=O)(O)OC[C@H](N)C(=O)O`: the EC50 in assay [1] is more than 3.16 µM.

Take `CCCCCCCCCCCOc1ccccc1CCC(=O)O[C@H]1COCC[C@@H]1OP(=O)(O)OC[C@H](N)C(=O)O`: in assay [1], the EC50 is more than 3.16 µM.
